Data as given in article PMC11253873 (RSC Medicinal Chemistry, 2024).
≈ marks a conversion by molar mass, not a printed value. Where “and” joins values, the source holds several entries; their conditions need not be identical. Identical values can stand only once. Like-named read-outs stand apart in the source and are kept apart here.

How the values were obtained:
[1] = tested on: Mtb H37Rv; experiment: microbe, parasite or virus in culture; format: cell-based, Mycobacterium tuberculosis; conditions: for MIC: Mycobacterium tuberculosis, H37RV, 336 h, read-out: Mtb MIC; for Mtb MIC: value in parentheses, Mtb H37Rv, 2 weeks
[2] = target: T1, PfDXR (Plasmodium falciparum, UniProt Q8IKG4); experiment: DXR enzyme inhibition assay; format: biochemical; conditions: values in parentheses; compound at 100 μM
T1 sequence (Q8IKG4 73-488): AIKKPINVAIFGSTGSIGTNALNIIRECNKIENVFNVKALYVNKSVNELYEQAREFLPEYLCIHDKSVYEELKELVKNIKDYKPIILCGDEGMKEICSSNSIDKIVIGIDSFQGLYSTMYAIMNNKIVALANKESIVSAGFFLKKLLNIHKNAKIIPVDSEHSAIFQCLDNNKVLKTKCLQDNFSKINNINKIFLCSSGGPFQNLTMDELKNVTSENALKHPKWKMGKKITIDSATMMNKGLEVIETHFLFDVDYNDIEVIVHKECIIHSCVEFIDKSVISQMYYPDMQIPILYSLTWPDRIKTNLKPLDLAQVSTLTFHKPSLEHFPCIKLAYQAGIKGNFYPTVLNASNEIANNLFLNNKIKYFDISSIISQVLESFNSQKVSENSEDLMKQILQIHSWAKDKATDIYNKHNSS

[3] = target: T2, MtbDXR (Mycobacterium tuberculosis, UniProt P9WNS1); experiment: DXR enzyme inhibition assay; format: biochemical; conditions: values in parentheses; compound at 100 μM
T2 sequence (P9WNS1 1-413): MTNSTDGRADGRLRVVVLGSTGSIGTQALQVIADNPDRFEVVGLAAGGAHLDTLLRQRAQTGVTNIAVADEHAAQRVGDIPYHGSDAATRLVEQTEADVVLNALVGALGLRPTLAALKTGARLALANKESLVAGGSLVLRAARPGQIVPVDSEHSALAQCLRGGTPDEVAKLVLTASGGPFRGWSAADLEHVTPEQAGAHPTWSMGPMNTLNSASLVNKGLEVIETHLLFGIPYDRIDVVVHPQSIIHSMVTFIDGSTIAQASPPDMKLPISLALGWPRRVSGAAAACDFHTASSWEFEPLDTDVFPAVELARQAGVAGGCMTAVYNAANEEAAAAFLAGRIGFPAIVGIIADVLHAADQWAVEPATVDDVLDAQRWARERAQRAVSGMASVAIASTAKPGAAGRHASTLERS

[4] = tested on: Pf3D7 parasites; experiment: P. falciparum growth inhibition assay; format: cell-based, Plasmodium falciparum; conditions: read-out: Pf IC50, 3 days, PicoGreen DNA content
How it was run: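 Asynchronous cultures of wild-type 3D7 and fosmidomycin-resistant had1 strain E1-C12 are kept at 2% hematocrit in supplemented RPMI-1640 with 0.5% Albumax, under 5% O2/5% CO2/90% N2 at 37 °C. Parasites are diluted to 0.5% parasitemia and exposed to 1.2 nM–492.4 μM test compound from the start. After 3 days, DNA is read with PicoGreen (ex 485/em 528 nm). IC50 comes from a 4-parameter nonlinear fit. Technical duplicates, biological triplicate.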

[5] = tested on: Mtb H37Rv; conditions: cited from earlier work
[6] = tested on: Pf3D7 parasites; conditions: read-out: Pf IC50; P. falciparum parasites; cited from earlier work

`CC(=O)N(CCC(c1ccc(Cl)c(Cl)c1)P(=O)(OCOC(=O)C(C)(C)C)OCOC(=O)C(C)(C)C)OC(C)c1ccc(Cl)cc1` (stereo not drawn) [Compound 7j, ({[1-(3,4-Dichlorophenyl)-3-{N-[1-(4-chlorophenyl)ethoxy]acetamido}propyl]({[(2,2-dimethylpropanoyl)oxy]methoxy})phosphoryl}oxy)methyl 2,2-dimethylpropanoate] gave an MIC [1] of 9.4 µg/mL (≈ 13.3 µM).

With “Diammonium {3-[N-({[1,1′-biphenyl]-4-yl}methoxy)acetamido]-1-(3,4-dichlorophenyl) propyl} phosphonate [Compound 6d]” the “Pf DXR percent remaining enzyme activity at 100 μM” value [2] was “(26.97) percent”, the “Mtb DXR percent remaining enzyme activity at 100 μM” value [3] was “(93.90) percent” and the IC50 [4] was 86.4 ± 10.1 µM. For the same molecule, the “Mtb MIC” value [1] was 23.1 µM.

In the case of “Diammonium [3-{acetyl[1-(4-trifluoromethylphenyl)ethoxy]amino}-1-(3,4-dichlorophenyl)propyl] phosphonate [Compound 6m]”, the “Pf DXR percent remaining enzyme activity at 100 μM” value [2] is reported as “(74.69) percent”, the “Mtb DXR percent remaining enzyme activity at 100 μM” value [3] is reported as “(59.60) percent” and the IC50 [4] is reported as 79.2 ± 12.1 µM. The “Mtb MIC” value [1] was > 91 µM.

`CC(=O)N(CCC(c1ccc(Cl)c(Cl)c1)P(=O)(OCOC(=O)C(C)(C)C)OCOC(=O)C(C)(C)C)OCc1ccc(Br)cc1` (stereo not drawn) [Compound 7h, {[(3-{N-[(4-Bromophenyl)methoxy]acetamido}-1-(3,4-dichlorophenyl)propyl)({[(2,2-dimethylpropanoyl)oxy]methoxy})phosphoryl]oxy}methyl 2,2-dimethylpropanoate] gave an MIC [1] of 6.25 µg/mL (≈ 8.45 µM).

For `CC(=O)N(CCC(c1ccc(Cl)c(Cl)c1)P(=O)(OCOC(=O)C(C)(C)C)OCOC(=O)C(C)(C)C)OCc1ccc2ccccc2c1` (stereo not drawn) [Compound 7c, ({[1-(3,4-Dichlorophenyl)-3-{N-[(naphthalen-2-yl)methoxy]acetamido}propyl]({[(2,2-dimethylpropanoyl)oxy]methoxy})phosphoryl}oxy)methyl-2,2-dimethylpropanoate], the MIC [1] was 6.25 µg/mL (≈ 8.8 µM).

With `CC(=O)N(CCC(c1ccc(Cl)c(Cl)c1)P(=O)(OCOC(=O)C(C)(C)C)OCOC(=O)C(C)(C)C)OC(C)c1ccc(C(F)(F)F)cc1` (stereo not drawn) [Compound 7m, ({[1-(3,4-Dichlorophenyl)-3-{N-[1-(4-trifluoromethylphenyl)ethoxy]acetamido}propyl]({[(2,2-dimethylpropanoyl)oxy]methoxy})phosphoryl}oxy)methyl 2,2-dimethylpropanoate] the MIC [1] was > 100 µg/mL.

In the case of `CC(=O)N(CCC(c1ccc(Cl)c(Cl)c1)P(=O)(OCOC(=O)C(C)(C)C)OCOC(=O)C(C)(C)C)OCc1ccc(-c2ccc(C(C)C)cc2)cc1` (stereo not drawn) [Compound 7i, ({[1-(3,4-Dichlorophenyl)-3-(N-{[4′-(propan-2-yl)-[1,1′-biphenyl]-4-yl]methoxy}acetamido)propyl]({[(2,2-dimethylpropanoyl)oxy]methoxy})phosphoryl}oxy)methyl 2,2-dimethylpropanoate], the MIC [1] is reported as > 100 µg/mL.

With “Diammonium (3-{N-[(4-bromophenyl) methoxy] acetamido}-1-(3,4-dichlorophenyl) propyl) phosphonate [Compound 6h]” the “Pf DXR percent remaining enzyme activity at 100 μM” value [2] was “(53.07) percent”, the “Mtb DXR percent remaining enzyme activity at 100 μM” value [3] was “(72.30) percent” and the IC50 [4] was 67.8 ± 3.57 µM. The “Mtb MIC” value [1] was > 92 µM.

`CC(=O)N(CCC(c1ccc(Cl)c(Cl)c1)P(=O)(OCOC(=O)C(C)(C)C)OCOC(=O)C(C)(C)C)OCCCCc1ccccc1` (stereo not drawn) [Compound 7g, ({[1-(3,4-Dichlorophenyl)-3-[N-(4-phenylbutoxy)acetamido]propyl]({[(2,2-dimethylpropanoyl)oxy]methoxy})phosphoryl}oxy) methyl 2,2-dimethylpropanoate] showed an MIC [1] of 12.5 µg/mL (≈ 17.8 µM).

`CC(=O)N(CCC(c1ccc(Cl)c(Cl)c1)P(=O)(O)O)OCc1ccc2ccccc2c1.N.N` (stereo not drawn) [Compound 6c] showed an MIC [1] of 12.5 µg/mL.

For `O=CN(O)CCCP(=O)(O)O` [1(Fos), Fosmidomycin], the “Mtb MIC” value [5] is given as >500 μg mL^−1 and >500 (ref. [34]) μg mL^−1.

For `CC(=O)N(CCC(c1ccc(Cl)c(Cl)c1)P(=O)(OCOC(=O)C(C)(C)C)OCOC(=O)C(C)(C)C)OC(C)c1ccc(C)cc1` (stereo not drawn) [Compound 7k, ({[1-(3,4-Dichlorophenyl)-3-{N-[1-(4-methylphenyl)ethoxy]acetamido}propyl]({[(2,2-dimethylpropanoyl)oxy]methoxy})phosphoryl}oxy)methyl 2,2-dimethylpropanoate], the MIC [1] was 12.5 µg/mL (≈ 18.2 µM).

For `CC(=O)N(O)CCCP(=O)(O)O` [2(FR), FR900098], the IC50 [6] is listed as 0.511 µM and the “Mtb MIC” value [5] is listed as >500 μg mL^−1 and >500 (ref. [34]) μg mL^−1.

In the case of `CC(=O)N(CCC(c1ccc(Cl)c(Cl)c1)P(=O)(OCOC(=O)C(C)(C)C)OCOC(=O)C(C)(C)C)OC(C)c1ccc(F)cc1` (stereo not drawn) [Compound 7n, ({[1-(3,4-Dichlorophenyl)-3-{N-[1-(4-fluorophenyl)ethoxy]acetamido}propyl]({[(2,2-dimethylpropanoyl)oxy]methoxy})phosphoryl}oxy)methyl 2,2-dimethylpropanoate], the MIC [1] is reported as 4.6 µg/mL (≈ 6.64 µM).

Work on `CC(=O)N(CCC(c1ccc(Cl)c(Cl)c1)P(=O)(OCOC(=O)C(C)(C)C)OCOC(=O)C(C)(C)C)OCc1ccccc1` (stereo not drawn) [Compound 7b, [({3-[N-(Benzyloxy)acetamido]-1-(3,4-dichlorophenyl)propyl}({[(2,2-dimethylpropanoyl)oxy]methoxy})phosphoryl)oxy]methyl 2,2-dimethylpropanoate] yielded an MIC [1] of 6.25 µg/mL (≈ 9.46 µM).

In the case of “Diammonium {3-[N-(benzyloxy)acetamido]-1-(3,4-dichlorophenyl)propyl} phosphonate [Compound 6b]”, the “Pf DXR percent remaining enzyme activity at 100 μM” value [2] is reported as “(26.66) percent”, the “Mtb DXR percent remaining enzyme activity at 100 μM” value [3] is reported as “(34.20) percent” and the IC50 [4] is reported as 31.5 ± 7.85 µM. The “Mtb MIC” value [1] was > 214 µM.

With `CC(=O)N(CCC(c1ccc(Cl)c(Cl)c1)P(=O)(OCOC(=O)C(C)(C)C)OCOC(=O)C(C)(C)C)OC(C)c1ccccc1` (stereo not drawn) [Compound 7e, ({[1-(3,4-Dichlorophenyl)-3-[N-(1-phenylethoxy)acetamido]propyl]({[(2,2-dimethylpropanoyl)oxy]methoxy})phosphoryl}oxy) methyl 2,2-dimethylpropanoate] the MIC [1] was 9.4 µg/mL and 13.9 µM.

For “[({3-[N-({[1,1′-Biphenyl]-4-yl}methoxy)acetamido]-1-(3,4-dichlorophenyl)propyl}({[(2,2-dimethylpropanoyl)oxy] methoxy}) phosphoryl)oxy] methyl-2,2-dimethylpropanoate [Compound 7d]”, the IC50 [4] was 8.78 ± 0.92 µM and the “Mtb MIC” value [1] was 17.0 µM.

For “Diammonium [1-(3,4-dichlorophenyl)-3-[N-(4-phenylbutoxy)acetamido]propyl] phosphonate [Compound 6g]”, the “Pf DXR percent remaining enzyme activity at 100 μM” value [2] was “(25.64) percent”, the “Mtb DXR percent remaining enzyme activity at 100 μM” value [3] was “(99.10) percent” and the IC50 [4] was 63.3 ± 16.7 µM. For the same molecule, the “Mtb MIC” value [1] was 3.1 µM.

`CC(=O)N(CCC(c1ccc(Cl)c(Cl)c1)P(=O)(OCOC(=O)C(C)(C)C)OCOC(=O)C(C)(C)C)OCc1ccc(C(C)C)cc1` (stereo not drawn) [Compound 7f, ({[1-(3,4-Dichlorophenyl)-3-(N-{[4-(propan-2-yl)phenyl]methoxy}acetamido)propyl]({[(2,2-dimethylpropanoyl)oxy]methoxy})phosphoryl}oxy) methyl 2,2-dimethylpropanoate] gave an MIC [1] of 12.5 µg/mL (≈ 17.8 µM).

Molecule `CC(=O)N(O)CCC(c1ccc(Cl)c(Cl)c1)P(=O)(OCOC(=O)C(C)(C)C)OCOC(=O)C(C)(C)C` (stereo not drawn) [Compound 7a, ({[1-(3,4-Dichlorophenyl)-3-(N-hydroxyacetamido)propyl]({[(2,2-dimethylpropanoyl)oxy]methoxy})phosphoryl}oxy)methyl 2,2-dimethylpropanoate] has an MIC [1] of 4.6 µg/mL (≈ 8.06 µM).

In the case of `CC(=O)N(CCC(c1ccc(Cl)c(Cl)c1)P(=O)(O)O)OCc1ccc(-c2ccc(C(C)C)cc2)cc1.N.N` (stereo not drawn) [Compound 6i], the MIC [1] is reported as 25 µg/mL.
